# From ChEMBL document CHEMBL2086243, “Spirocyclic nortriterpenoids with NGF-potentiating activity from the fruits of Leonurus heterophyllus” (J Nat Prod, 2012)
# Active and inactive are the calls of the source. No cut-off for these calls is given here.
# Assays:
# PC-12 [1] = assay: Effect on cell morphology in rat PC12 cells at 1 to 10 uM incubated for 4 days in absence of NGF; format: functional, cell-based
# Summary of the method: (§1)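 PC12 cells seeded at 8 × 10^3 cells/cm2 in DMEM + 10% HS, 5% FBS, penicillin/streptomycin, 37 °C, 5% CO2, 24 h. Medium then switched to DMEM + 2% HS, 1% FBS and test samples added without NGF. After 4 days, cells fixed in 4% paraformaldehyde−PBS, stained with methylene blue, and morphology examined by phase-contrast microscopy. Triplicate wells.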
# PC-12 [2] = assay: Potentiation of NGF-induced neurite outgrowth-promotion in rat PC12 cells at 10 uM incubated for 4 days in presence of 0.5 ng/mL NGF; format: functional, cell-based
# PC-12 [3] = assay: Potentiation of NGF-induced neurite outgrowth-promotion in rat PC12 cells assessed as increase in neurite length at 10 uM incubated for 4 days in presence of 0.5 ng/mL NGF (reference value: 21.1 micrometer); format: functional
# PC-12 [4] = assay: Potentiation of NGF-induced neurite outgrowth-promotion in rat PC12 cells assessed as increase in neurite length at 1 uM incubated for 4 days in presence of 0.5 ng/mL NGF (reference value: 21.1 micrometer); format: functional
# PC-12 [5] = assay: Potentiation of NGF-induced neurite outgrowth-promotion in rat PC12 cells at 1 uM incubated for 4 days in presence of 0.5 ng/mL NGF; format: functional, cell-based
# PC-12 [6] = assay: Toxicity in NGF-stimulated rat PC12 cells at > 30 uM incubated for 4 days in presence of 0.5 ng/mL NGF; format: cell-based; conditions: pc-12, 96 h
# Summary of the method: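 PC12 cells grown 24 h in DMEM + 10% HS/5% FBS, then exposed for 4 days to test samples with 0.5 ng/mL NGF in DMEM + 2% HS/1% FBS. After fixing in 4% paraformaldehyde−PBS and methylene blue staining, cells were examined under phase-contrast microscopy.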
# PC-12 [7] = assay: Potentiation of NGF-induced neurite outgrowth-promotion in rat PC12 cells assessed as increase in neurite length at 1 to 30 uM incubated for 4 days in presence of 0.5 ng/mL NGF (reference value: 21.1 micrometer); format: functional, cell-based
# PC-12 [8] = assay: Effect on cell morphology in rat PC12 cells at 1 to 30 uM incubated for 4 days in absence of NGF; format: functional, cell-based; summary of the method: as §1
# PC-12 [9] = assay: Potentiation of NGF-induced neurite outgrowth-promotion in rat PC12 cells at 1 to 30 uM incubated for 4 days in presence of 0.5 ng/mL NGF; format: functional, cell-based
# PC-12 [10] = assay: Potentiation of NGF-induced neurite outgrowth-promotion in rat PC12 cells assessed as increase in neurite length at 30 uM incubated for 4 days in presence of 0.5 ng/mL NGF (reference value: 21.1 micrometer); format: functional
Structure (SMILES),Activity (PC-12 [1]),Activity (PC-12 [2]),Activity (PC-12 [3]) [um],Activity (PC-12 [4]) [um],Activity (PC-12 [5]),Activity (PC-12 [6]),Activity (PC-12 [7]),Activity (PC-12 [8]),Activity (PC-12 [9]),Activity (PC-12 [10]) [um]
CC1(C)CC[C@]2(CC[C@]3(C)C(=CC[C@@H]4[C@@]5(C)C[C@@H](O)[C@H](O)[C@@](C)(CO)[C@@H]5CC[C@]43C)[C@H]2O)C1,inactive,Active,33.1,22.9,Active,Toxic,Dose-dependent effect,,,
CC1(C)CC[C@]2(CC[C@]3(C)C(=CC[C@@H]4[C@@]5(C)C[C@@H](O)[C@H](OC(=O)/C=C/c6ccc(O)cc6)[C@@](C)(CO)[C@@H]5CC[C@]43C)[C@H]2O)C1 (relative stereo),,,33.5,27.6,,,Dose-dependent effect,inactive,Dose-dependent effect,41.9
CC1(C)CC[C@]2(CC[C@]3(C)C(=CC[C@@H]4[C@@]5(C)C[C@@H](O)[C@H](OC(=O)/C=C\c6ccc(O)cc6)[C@@](C)(CO)[C@@H]5CC[C@]43C)[C@H]2O)C1 (relative stereo),,,33.5,27.6,,,Dose-dependent effect,inactive,Dose-dependent effect,41.9
COc1cc(/C=C/C(=O)O[C@H]2[C@H](O)C[C@@]3(C)[C@@H](CC[C@]4(C)[C@@H]3CC=C3[C@@H](O)[C@@]5(CCC(C)(C)C5)CC[C@]34C)[C@]2(C)CO)ccc1O (relative stereo),,,42,32.1,,,Dose-dependent effect,inactive,Dose-dependent effect,55.1
COc1cc(/C=C\C(=O)O[C@H]2[C@H](O)C[C@@]3(C)[C@@H](CC[C@]4(C)[C@@H]3CC=C3[C@@H](O)[C@@]5(CCC(C)(C)C5)CC[C@]34C)[C@]2(C)CO)ccc1O (relative stereo),,,42,32.1,,,Dose-dependent effect,inactive,Dose-dependent effect,55.1
